Data on 27 compounds can be found in ChEMBL document CHEMBL1156071, “Novel L-xylose derivatives as selective sodium-dependent glucose cotransporter 2 (SGLT2) inhibitors for the treatment of type 2 diabetes” (J Med Chem, 2009).

The source made the active and inactive calls. No cut-off for these calls is given here. A value given as a limit tells only on which side of the number the result lay.

As a reminder, the IC50 is the concentration that gives 50% inhibition.

In experiment [1] the target is T1, Sodium/glucose cotransporter 2 (Homo sapiens, UniProt P31639).
T1 sequence (P31639 whole entry): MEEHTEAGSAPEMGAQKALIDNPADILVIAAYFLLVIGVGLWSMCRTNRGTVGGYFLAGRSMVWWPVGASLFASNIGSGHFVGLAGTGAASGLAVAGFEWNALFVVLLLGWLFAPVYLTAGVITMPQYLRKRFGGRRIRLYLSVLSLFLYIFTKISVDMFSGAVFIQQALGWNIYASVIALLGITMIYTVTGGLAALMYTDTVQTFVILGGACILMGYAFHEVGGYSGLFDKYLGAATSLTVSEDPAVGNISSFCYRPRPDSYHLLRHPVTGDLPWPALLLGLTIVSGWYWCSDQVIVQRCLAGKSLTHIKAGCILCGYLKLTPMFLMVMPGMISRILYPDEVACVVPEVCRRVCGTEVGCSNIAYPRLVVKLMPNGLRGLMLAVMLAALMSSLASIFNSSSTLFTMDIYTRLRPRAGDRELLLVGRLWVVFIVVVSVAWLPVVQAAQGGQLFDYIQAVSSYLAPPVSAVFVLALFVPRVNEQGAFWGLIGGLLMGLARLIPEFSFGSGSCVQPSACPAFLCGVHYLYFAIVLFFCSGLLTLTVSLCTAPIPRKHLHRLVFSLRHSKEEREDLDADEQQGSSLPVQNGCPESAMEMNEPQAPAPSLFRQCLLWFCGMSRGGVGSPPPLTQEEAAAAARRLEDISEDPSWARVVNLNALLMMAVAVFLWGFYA
Briefly: Inhibition of human SGLT2 expressed in HEK293 cells assessed as inhibition of [14C]alpha-methylglucopyranoside uptake. The format is cell-based. Put shortly: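 Cells stably expressing human SGLT2 were used to measure sodium-coupled uptake of [14C]α-methylglucopyranoside, a metabolically stable SGLT-specific glucose analogue. Uptake was measured across increasing compound concentrations, and IC50 was derived from the inhibition of uptake.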

Experiment [2] concerns the target T2, Sodium/glucose cotransporter 2 (Mus musculus, UniProt Q923I7).
T2 sequence (Q923I7 whole entry): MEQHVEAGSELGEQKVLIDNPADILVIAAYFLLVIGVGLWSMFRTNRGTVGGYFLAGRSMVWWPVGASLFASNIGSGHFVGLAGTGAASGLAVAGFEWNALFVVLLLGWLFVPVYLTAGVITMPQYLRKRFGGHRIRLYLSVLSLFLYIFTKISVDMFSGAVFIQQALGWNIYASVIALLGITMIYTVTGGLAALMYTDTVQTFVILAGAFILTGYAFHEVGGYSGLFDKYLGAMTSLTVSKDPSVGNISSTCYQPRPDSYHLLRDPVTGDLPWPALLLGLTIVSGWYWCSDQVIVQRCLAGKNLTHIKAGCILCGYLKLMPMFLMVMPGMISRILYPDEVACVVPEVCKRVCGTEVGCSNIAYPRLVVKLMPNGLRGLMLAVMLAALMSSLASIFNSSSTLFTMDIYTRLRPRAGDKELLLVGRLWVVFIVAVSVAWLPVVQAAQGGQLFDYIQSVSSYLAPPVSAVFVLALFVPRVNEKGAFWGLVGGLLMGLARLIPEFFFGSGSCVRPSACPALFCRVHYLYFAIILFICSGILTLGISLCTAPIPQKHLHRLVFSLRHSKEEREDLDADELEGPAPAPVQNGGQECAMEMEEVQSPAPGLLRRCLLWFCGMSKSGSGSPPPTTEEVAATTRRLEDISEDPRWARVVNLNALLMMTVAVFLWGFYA
As to the kind of experiment: Inhibition of mouse SGLT2-mediated [14C]alpha-methylglucopyranoside uptake by cell based assay.

For experiment [3], the system named is Mus musculus. As to the kind of experiment: Induction of glucosuria in high fat diet induced obese albino C57 mouse at 10 to 100 mg/kg, po administered as single administration measured after 17 hrs by glucose excretion assay. The format is functional, organism-based. The procedure, abridged: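 Adult C57 diet-induced obese mice were given one oral gavage dose spanning 10 to 100 mg/kg. Urinary glucose excretion was measured over the first 17 h after dosing, n = 6 per group, with a vehicle-treated group included.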

Experiment [4] relates to Mus musculus. As to the kind of experiment: Induction of glucosuria in high fat diet induced obese albino C57 mouse at 75 mg/kg, po administered as single administration measured after 24 hrs by glucose excretion assay. Also on record: dose 75 mg/kg. The format is functional, organism-based. Put shortly:
(§1)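 DIO mice received one dose, either by oral gavage or as a dietary admixture. Urinary glucose excretion was then followed past 24 h, n = 6.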

In experiment [5] the test system is Mus musculus. As to the kind of experiment: Induction of glucosuria in high fat diet induced obese albino C57 mouse at 77 mg/kg administered daily through diet for 4 consecutive days by glucose excretion assay. The format is functional, organism-based. Further details: dose 77 mg/kg. Put shortly:
(§2)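 DIO mice received the compound as a dietary admixture for 4 consecutive days. Average daily intakes were 8, 26, 77 and 259 mg/kg. Urinary glucose excretion was measured each day, n = 6.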

Experiment [6] deals with Mus musculus. As to the kind of experiment: Induction of glucosuria in high fat diet induced obese albino C57 mouse at 26 mg/kg administered daily through diet for 4 consecutive days by glucose excretion assay. Also on record: dose 26 mg/kg. It counts as functional, organism-based. Put shortly:
as §2

Experiment [7] relates to Mus musculus. Briefly: Induction of glucosuria in high fat diet induced obese albino C57 mouse at 259 mg/kg administered daily through diet for 4 consecutive days by glucose excretion assay. It counts as functional, organism-based. Also on record: dose 259 mg/kg. Put shortly: as §2
In experiment [8] the test system is Mus musculus. As to the kind of experiment: Induction of glucosuria in high fat diet induced obese albino C57 mouse at 30 mg/kg, po administered as single administration measured after 24 hrs by glucose excretion assay. The format is functional, organism-based. Also on record: dose 30 mg/kg. Put shortly: as §1
Experiment [9] concerns Mus musculus. As to the kind of experiment: Induction of glucosuria in high fat diet induced obese albino C57 mouse at 75 mg/kg administered through diet measured after 24 hrs by glucose excretion assay. The format is functional, organism-based. Also on record: dose 75 mg/kg. Put shortly: as §1

For `CCOc1ccc(Cc2cc([C@H]3OC(OC)[C@H](O)[C@@H](O)[C@@H]3O)ccc2Cl)cc1` (stereo partly drawn), the IC50 in experiment [1] was > 30000 nM; in experiment [2], 9200 nM.

As to `COC1O[C@@H](c2ccc(Cl)c(Cc3ccc(Oc4nccs4)cc3)c2)[C@H](O)[C@@H](O)[C@@H]1O` (mixture of isomers), the IC50 in [1] is 150 nM; in experiment [2] it was 60 nM.

In the case of `CCOc1ccc(Cc2cc([C@@H]3OC(OCC)[C@@H](O)[C@H](O)[C@H]3O)ccc2Cl)cc1` (mixture of isomers), the IC50 was found to be 58 nM in experiment [1] and 19 nM in experiment [2].

With `COC1O[C@@H](c2ccc(Cl)c(Cc3ccc(O[C@H]4CCN(C)C4)cc3)c2)[C@H](O)[C@@H](O)[C@@H]1O` (mixture of isomers), the figures for the IC50 in experiment [1] and in experiment [2] were 170 nM and 92 nM, respectively.

For the compound `CCOc1ccc(Cc2cc([C@@H]3OC(OC)[C@H](F)[C@H](O)[C@H]3O)ccc2Cl)cc1` (mixture of isomers), the figures for the IC50 in experiment [1] and in experiment [2] were 600 nM and 220 nM, respectively.

Turning to `CCOc1ccc(Cc2cc([C@@H]3OC(O)[C@@H](O)[C@H](O)[C@H]3O)ccc2Cl)cc1` (mixture of isomers), the IC50 in experiment [1] worked out at 280 nM; in [2], 100 nM.

In the case of `CCOc1ccc(Oc2cc([C@@H]3OC(OC)[C@@H](O)[C@H](O)[C@H]3O)ccc2Cl)cc1` (mixture of isomers), the values for the IC50 in experiment [1] and in experiment [2] were 2400 nM and 1900 nM, respectively.

In the case of `COC1O[C@@H](c2ccc(Cl)c(Cc3ccc(OCCO)cc3)c2)[C@H](O)[C@@H](O)[C@@H]1O` (mixture of isomers), the IC50 came to 36 nM in experiment [1] and 9.5 nM in experiment [2].

With `CCOc1ccc(-c2cccc([C@@H]3OC(OC)[C@@H](O)[C@H](O)[C@H]3O)c2)cc1` (mixture of isomers), the IC50 stood at 4600 nM in [1] and 1900 nM in [2].

On to `CCOc1ccc(Cc2cc([C@@H]3OC(OCc4ccccc4)[C@@H](O)[C@H](O)[C@H]3O)ccc2Cl)cc1` (mixture of isomers), for which the IC50 in experiment [1] amounted to 620 nM; in experiment [2], 330 nM.

Consider `COCCOc1ccc(Cc2cc([C@@H]3OC(OC)[C@@H](O)[C@H](O)[C@H]3O)ccc2Cl)cc1` (mixture of isomers), for which the IC50 in [1] was 45 nM; in experiment [2], 16 nM.

With `CCOc1ccc(Cc2cc([C@@H]3OC(OCCN(C)C)[C@@H](O)[C@H](O)[C@H]3O)ccc2Cl)cc1` (mixture of isomers), the IC50 amounted to 3600 nM in experiment [1] and 2200 nM in experiment [2].

In the case of `COC1O[C@@H](c2ccc(Cl)c(Cc3ccc(O)cc3)c2)[C@H](O)[C@@H](O)[C@@H]1O` (mixture of isomers), the IC50 in experiment [1] is 32 nM; in experiment [2] it was 8 nM.

Regarding `CCOc1ccc(Cc2cccc([C@@H]3OC(OC)[C@@H](O)[C@H](O)[C@H]3O)c2)cc1` (mixture of isomers), the IC50 came out at 1100 nM in [1] and 220 nM in [2].

As to `COC1O[C@@H](c2ccc(Cl)c(Cc3ccc(OC(=S)N(C)C)cc3)c2)[C@H](O)[C@@H](O)[C@@H]1O` (mixture of isomers), the IC50 came out at 740 nM in [1] and 330 nM in experiment [2].

`CCOc1ccc(Cc2cc([C@@H]3OC(OCCO)[C@@H](O)[C@H](O)[C@H]3O)ccc2Cl)cc1` (mixture of isomers): the concentration for half-maximal inhibition (IC50) in [1] was 36 nM; in experiment [2], 23 nM.

Take `CCOc1ccc(Cc2cc([C@@H]3OC(OC)C[C@H](O)[C@H]3O)ccc2Cl)cc1` (mixture of isomers): the IC50 in experiment [1] was > 30000 nM; in experiment [2], 14000 nM.

`COc1ccc(Sc2cc([C@@H]3OC(OC)[C@@H](O)[C@H](O)[C@H]3O)ccc2Cl)cc1` (mixture of isomers): the values for the IC50 in experiment [1] and in experiment [2] were 180 nM and 100 nM, respectively.

`CCOc1ccc(Cc2cc([C@]3(C)OC(OC)[C@@H](O)[C@H](O)[C@H]3O)ccc2Cl)cc1` (mixture of isomers): the IC50 in [1] stood at 590 nM; in experiment [2] it was 220 nM.

For `CCOc1ccc(Cc2cc([C@@H]3OC(OC)[C@@H](O)[C@H](O)[C@H]3O)ccc2C)cc1` (mixture of isomers), the IC50 in experiment [1] turned out to be 55 nM; in [2], 23 nM.

In the case of `CCOc1ccc(Cc2cc([C@@H]3OC(OC(C)C)[C@@H](O)[C@H](O)[C@H]3O)ccc2Cl)cc1` (mixture of isomers), the figures for the IC50 in [1] and in experiment [2] were 420 nM and 190 nM, respectively.

Take `CCOc1ccc(Cc2cc([C@@H]3OC(OC)[C@@H](O)[C@H](O)[C@H]3O)ccc2Cl)cc1` (mixture of isomers; 7a): the Activity result with Mus musculus [3] is “Dose-dependent effect”.

Consider `CCOc1ccc(Cc2cc([C@@H]3OC(OC)[C@@H](O)[C@H](O)[C@H]3O)ccc2Cl)cc1` (mixture of isomers; 7b), for which the IC50 amounted to 4800 nM in [1] and 280 nM in [2].

Regarding `CCOc1ccc(Cc2cc([C@@H]3OC(OC)[C@@H](O)[C@H](O)[C@H]3O)ccc2Cl)cc1` (mixture of isomers; 7c), the Activity result in the experiment with Mus musculus [3] is “Dose-dependent effect”. Further, the outcome with Mus musculus [4], in the experiment with Mus musculus [5], in the experiment on Mus musculus [6], in the experiment on Mus musculus [7], in the experiment on Mus musculus [8] and in the experiment on Mus musculus [9] was Active.

On to `CCOc1ccc(C(=O)c2cc([C@@H]3OC(OC)[C@@H](O)[C@H](O)[C@H]3O)ccc2Cl)cc1` (single isomer, unassigned), for which the results for the IC50 in experiment [1] and in experiment [2] were 100 nM and 57 nM, respectively.

On to `CCOc1ccc(Cc2cc([C@@H]3OC(OC)[C@@H](O)[C@H](O)[C@H]3O)ccc2Cl)cc1` (stereo in doubt; 6a), for which the IC50 is 25 nM in [1] and 7.1 nM in experiment [2].

For the compound `CCOc1ccc(Cc2cc([C@@H]3OC(OC(C)C)[C@@H](O)[C@H](O)[C@H]3O)ccc2Cl)cc1` (stereo in doubt; 9b), the IC50 in [1] was 33 nM; in experiment [2], 15 nM.
